Assay: Toxicity liver stage against HepG2, at 10uM
Type: cell-based
Design: test concentration 10 uM, cell line HepG2-A16-CD81EGFP
Details: human, HepG2-A16-CD81EGFP cells; read-out: INHIBITION
How it was run: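 Uninfected HepG2-A16-CD81EGFP cells, 3 × 10^3 per well, 1536-well, plated on prespotted compound at 10 μM final, parasite-free screening media added to match infected plates; puromycin 10 μM positive, DMSO 0.5% negative; run in parallel with 48 h PbLuc assay at 37 °C, 5% CO2; viability by CellTiter-Glo luminescence, normalized to controls.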

SMILES | cytotoxicity at 10 µM
COc1cccc2c3c(c(=O)[nH]c12)CCC(C)(C)O3 | -1.43%
O=C(NCC(O)c1ccccc1)Nc1cccs1 (stereo unspecified) | 8.25%
CC(C)CNC[C@H]1COCc2nc3cccnc3n21 | -4.48%
c1ccc(Cc2nnc([C@H]3CCN(C4CCCCC4)C3)o2)cc1 | -1.14%
CC(C)N1CCN2C(=O)N(C3CCCCC3)C[C@H]2C1 | 1.2%
CCCn1nnc(NCc2ccccc2OCc2ccc(Cl)cc2)n1 | 2.76%
Cc1csc(NC(=O)c2ccc(NC(=O)N3CCOCC3)cc2)n1 | 1.11%
CC(C)c1nnc(C2CCN(CC(=O)Nc3cccnc3)CC2)o1 | -5.92%
O=C(Nc1cnn(C2CCOCC2)c1)c1ccc2c(c1)OCO2 | 3.07%
COCc1nn(CC2CC2)c2c1CN(C(=O)c1ccno1)CC2 | 10.4%
O=C(c1ccncc1)N1CCc2onc(CN3CCCC3)c2C1 | -3.7%
Cc1cccc(N2CC[C@@H]3[C@@H](CO[C@H]3CNS(C)(=O)=O)C2)n1 | 3.62%
COc1ccc(CN2C[C@@H]3CN(C(=O)c4ccsc4)C[C@@H]3C2=O)cc1 | -3.7%
c1ccc(-c2ncc3c(n2)C2(CCN(c4ncccn4)C2)COC3)cc1 (stereo unspecified) | 1.36%
CO[C@H]1CN(C(=O)c2ccc(C)o2)[C@@H]2CCCO[C@H]12 | -153%
COc1cccc(C2CC(=O)Nc3c2cnn3C(C)(C)C)c1 (stereo unspecified) | -8.54%
CC(C)[C@H](NC(=O)NC1CCS(=O)(=O)C1)C(=O)Nc1cccnc1 (stereo partly specified) | 6.85%
COCCN1C(=O)CCC12CCN(C(=O)NC(C)C)CC2 | 4.45%
O=C(c1ccc[nH]1)N1C[C@H](OCc2cccnc2)[C@H]2COC[C@H]21 | -10.4%
CC(=O)c1ccc(NC(=O)C(C)Cn2cc(Br)cn2)cc1 (stereo unspecified) | 0.88%
CCS(=O)(=O)Nc1ccn(Cc2c(F)cccc2Cl)n1 | 7.77%
COc1c(Br)c(C(=O)NC2CCCCC2)nn1C | 6.94%
CN(C)CC1(O)CCN(C(=O)Cc2ccc3ccccc3c2)C1 (stereo unspecified) | -6.77%

SMILES | cytotoxicity at 10 µM
c1ccc(Oc2nccnc2C2CCN(C3CCOCC3)CC2)cc1 | 4.38%
Cc1nccc(C2CCCN(C(=O)c3cncnc3)C2)n1 (stereo unspecified) | 4.1%
CCOC(=O)c1n[nH]cc1-c1cncn1CCn1nc(C)c(Cl)c1C | -15.1%
NC(=O)CN1CCCC(c2nccnc2Oc2cccc(F)c2)C1 (stereo unspecified) | -17.1%
CNc1cccc(C2CCCN(C(=O)c3cnccn3)C2)n1 (stereo unspecified) | -19.2%
Cc1cccc(CC(=O)NC2CCN(C(=O)NC(C)(C)C)CC2)c1 | -10.4%
Cn1ccnc1CN1CCCN(C(=O)C2(C#N)CCCCC2)CC1 | -2.84%
Cc1ccn(Cc2nc(C(C)OCC(C)C)no2)c(=O)c1 (stereo unspecified) | 5.56%
CCNC(=O)CNC(=O)c1nc(C2CC2)n(-c2ccccc2Cl)n1 | 5.91%
CC(C)(NCc1cccc(O)c1)c1ccc2c(c1)OCO2 | 5.12%
CC(C)S(=O)(=O)CCN1CCN(C(C#N)c2ccccc2)CC1 (stereo unspecified) | 0.401%
CCC(CNS(=O)(=O)c1cccc(C(=O)OC)c1)N1CCCC1 (stereo unspecified) | -8.93%
CCOCCC(=O)Nc1cccc(Cl)c1C(N)=O | -8.59%
CCc1cnc(C(C)NC(=O)N2CCCN(CC(F)F)CC2)s1 (stereo unspecified) | -0.423%
Cc1cc(C(=O)N2CCNC(=O)CC2)c(C)n1CC(F)(F)F | 1.88%
CCn1cc(C(=O)NCC(C)(CC)N2CCOCC2)c2ccccc21 (stereo unspecified) | 6.13%
Cc1ccc(CNC(=O)NC2CCC(O)CC2)c(N2CCCC2)c1 (stereo unspecified) | -16.4%
CN1CCN(C(=O)c2cccn2C)c2ccccc2C1 | 7.28%
Cc1csc(CNC(=O)NC2CCCN(S(C)(=O)=O)C2)n1 (stereo unspecified) | -6.3%
Cc1cc(F)cc2c(N3CCS(=O)(=O)CC3)c(C#N)cnc12 | -16.7%
CCc1nsc(N2CCN(C(=O)COc3ccccc3)CC2)n1 | -3.49%
COC(=O)CCNC(=O)c1ccc(NC(=O)N(C)CC(C)(C)C)cc1 | 8.01%
CC(C)c1nn(C)c(N(C)C)c1CNCC(O)COc1ccccc1 (stereo unspecified) | 0.142%

SMILES | cytotoxicity at 10 µM
CCNC(=O)C1CCN(Cn2nc(-c3ccccc3)oc2=O)CC1 | 11.5%
Cc1cnn(CC2CCCN2C(=O)CCc2c(C)nc(C)[nH]c2=O)c1 (stereo unspecified) | -2.79%
CC(C)NC(=O)c1nnn(-c2ccc(F)cc2)c1C1CC1 | 12.1%
NC(=O)C1CCCCN1C(=O)c1ccc(Br)s1 (stereo unspecified) | -6.38%
OC1CCN(c2ccc(CNc3nc4ccccc4o3)cc2F)CC1 | 0.833%
Cc1nc2ccc(C(=O)N(CCC#N)CCC#N)cc2nc1C | -12.8%
CC(C)C1CN(C(=O)c2ccn(C)c(=O)c2)c2ccccc2N1 (stereo unspecified) | -6.01%
CCOc1ncccc1C(=O)N1CC=C(c2ccc(O)cc2)CC1 | 8.02%
CC(C)n1cc2cc(NC(=O)Cn3cnnn3)ccc2n1 | -138%
Cc1cc(NC(C)C(=O)NCc2ccccc2)nc(-c2ccncc2)n1 (stereo unspecified) | 0.563%
C1CCN(CCOC2CCNCC2)C1 | 6.59%
O=C(NCC1(c2cccc(F)c2)CC1)N1CCC2(CCOC2)C1 (stereo unspecified) | 2.82%
CN(Cc1cccs1)c1cc(N2CCCC2CO)ncn1 (stereo unspecified) | 1.26%
CS(=O)(=O)c1cccc(S(=O)(=O)NC(=O)CCC2CCCCC2)c1 | 0.848%
CCCSCC(=O)Nc1ncn(CC(=O)N2CCCCCC2)n1 | -3.91%
Cc1cc(N2CCCC(OC(=O)CCc3cnn(C)c3)C2)nc(C)n1 (stereo unspecified) | 0.127%
CCN(CC)c1ccc(CNC(=O)C2(C)CCOCC2)cc1F | -4.08%
CCOCCCC(=O)NCCC(=O)N1CCN(c2ccccn2)CC1 | -4.76%
CC1CN(C)c2ccccc2CN1C(=O)CSc1ccncc1 (stereo unspecified) | -12.6%
CN(C)C1CCN(C(=O)c2n[nH]c3c2CCN(CC2CCC2)C3)CC1 | 3.48%
CCn1cc2c(n1)C(COC)CN(C(=O)CCOc1ccccc1)C2 (stereo unspecified) | 0.234%
CCC[C@H]1CN(CCCO)C[C@@H]1NC(=O)Cn1cc(C)cn1 | 1.39%
Cc1nc[nH]c1C(=O)N1CCC2(CC1)CN(CCN(C)C)C(=O)O2 | 4.54%

SMILES | cytotoxicity at 10 µM
Cc1ccccc1NC(=O)CNC(C)COc1ccccc1 (stereo unspecified) | -0.264%
CN(CC1CCCCO1)c1nc2c(cc1C(N)=O)CCC2 (stereo unspecified) | -5.64%
O=C1NCCN1CCNc1cc(-c2ccccc2)nc2ccnn12 | -10.7%
CCc1nc(N)nc(N2CCCC3(CN(C)C(=O)O3)C2)c1C (stereo unspecified) | -138%
Cc1c(CNCC(C)Oc2cccnc2)c2ccccc2n1CC(N)=O (stereo unspecified) | -141%
Cc1cc(C)c2c(N(C)CC3CCOC3)ncnc2n1 (stereo unspecified) | -146%
NS(=O)(=O)CCCC(=O)N1CCC2(CC1)c1ccccc1CC2O (stereo unspecified) | 4.71%
O=C(CCc1cc2n(n1)CCCNC2)N1CCC(N2CCOC2=O)CC1 | 6.05%
Nc1ncc(C(=O)N2CCC3(CCCO3)CC2)c(-c2ccccc2)n1 | -156%
O=C(NCC1=CCCCC1)C(c1cccnc1)N1CCCC1 (stereo unspecified) | -3.78%
CN1CCC(N(CCc2ccccc2)C(=O)COCC2CCCO2)CC1 (stereo unspecified) | -148%
COc1ccccc1CC(=O)N1CCC(OCc2cccnc2)CC1 | 4.87%
CC(=O)N[C@@H](C)C(=O)NCc1cccnc1Oc1ccccc1F | -3.53%
COc1ccc(-c2noc(C3CC(C(C)C)=NO3)n2)cc1 (stereo unspecified) | -6.64%
CC(C)c1ccn(C2(C(=O)O)CCN(c3ccncc3F)CC2)n1 | -0.679%
c1ccc(-c2noc(CCNC3CCOC4(CCOCC4)C3)n2)nc1 (stereo unspecified) | -6.5%
CC(C)[C@H]1COC(=O)N1Cc1nnc(-c2ccccc2)o1 | 0.537%
CCc1cnc(C)nc1NCCc1nc(N)cc(O)n1 | -0.264%
Cc1nc(CNC(=O)CC2C(=O)NCCN2CCC(C)C)n[nH]1 (stereo unspecified) | -4.44%
Cc1nc(NCCC23CCCN2CCC3)cc(C2CCNCC2)n1 | 8.37%
CCN1CC(C(=O)N2CCC(Oc3ccccc3C)CC2)CC1=O (stereo unspecified) | -12.1%
O=C(CCc1ccc(=O)[nH]n1)N1CCCC(COc2ccc(F)cc2)C1 (stereo unspecified) | 1.9%
Cc1nn(C)c(C)c1C1CCCN1C(=O)CCNS(C)(=O)=O (stereo unspecified) | -26%

SMILES | cytotoxicity at 10 µM
CCc1nnc(CN2CCc3cnc(C)nc3C2)o1 | -4.04%
Clc1ccc(-c2nnc(CNCCn3cccn3)o2)c(Cl)c1 | -4.86%
CCOc1ccc(C#N)cc1NCC(=O)OC | -19.2%
Cc1nc(C)n(CC2CCCN2CCC(=O)NC2CCCC2)n1 (stereo unspecified) | -10.4%
CCN(CCC1CCN(C(=O)NCc2nncn2CC)CC1)CC1CC1 | -2.75%
CN(Cc1cccc(C(N)=O)c1)CC1CCCN1c1cccnn1 (stereo unspecified) | -9.75%
CN1CC(C(=O)NCc2cccnc2-n2cccn2)CC1=O (stereo unspecified) | -6.18%
CCn1cnnc1C1CCN(C(=O)COc2ccc(Cl)cc2)CC1 | -3.39%
CC(C)c1cc(NC(=O)c2ccc(NC3CC3)nc2)[nH]n1 | -8.9%
CNC(=O)[C@@H](c1ccccc1OC)N1CCC[C@H]1C(=O)N1CCC1 | 1.44%
CC(C)(C)NC[C@@H]1CCC[C@@H]2CN(Cc3csnn3)C[C@@H]21 | -134%
CN(C)CCN1C(=O)CCC12CCCN(C(=O)c1cccnc1)CC2 (stereo unspecified) | -6.78%
Cc1ccc2c(n1)N(CC1CC1)CCN(C(=O)c1ccncc1F)C2 | -0.182%
CNC(=O)c1cc2c(nc1NCC(C)C)CCN(c1ccncn1)CC2 | 7.95%
CCC(=O)N1CCC2(CC1)C(=O)N(Cc1cccnc1)CCN2C | 2.17%
CCN(C)c1ncnc2c1CCN(Cc1nccs1)CC2 | -2.46%
O=c1ccc2c([nH]1)CCC(NCc1ccc3c(c1)OCO3)C2 (stereo unspecified) | 6.69%
O=C(CSc1ccccn1)N1C[C@@H]2CC[C@H]1CN(Cc1cscn1)C2 | 1.93%
O=C(c1ccccn1)N1C[C@H]2CC[C@@H](C1)N(C(=O)CCC1CCCC1)C2 | 3.07%
